The subject of data set [1] is Plasmodium falciparum. Kind of data set: Antiplasmodial activity against Plasmodium falciparum Dd2 infected in […] after 72 hrs by SYBR green assay. Conditions: Dd2, 72 h. The format is functional, organism-based.
Data set [2] addresses T1, Dihydroorotate dehydrogenase (Plasmodium falciparum, UniProt Q54A96).
T1 sequence (Q54A96 whole entry): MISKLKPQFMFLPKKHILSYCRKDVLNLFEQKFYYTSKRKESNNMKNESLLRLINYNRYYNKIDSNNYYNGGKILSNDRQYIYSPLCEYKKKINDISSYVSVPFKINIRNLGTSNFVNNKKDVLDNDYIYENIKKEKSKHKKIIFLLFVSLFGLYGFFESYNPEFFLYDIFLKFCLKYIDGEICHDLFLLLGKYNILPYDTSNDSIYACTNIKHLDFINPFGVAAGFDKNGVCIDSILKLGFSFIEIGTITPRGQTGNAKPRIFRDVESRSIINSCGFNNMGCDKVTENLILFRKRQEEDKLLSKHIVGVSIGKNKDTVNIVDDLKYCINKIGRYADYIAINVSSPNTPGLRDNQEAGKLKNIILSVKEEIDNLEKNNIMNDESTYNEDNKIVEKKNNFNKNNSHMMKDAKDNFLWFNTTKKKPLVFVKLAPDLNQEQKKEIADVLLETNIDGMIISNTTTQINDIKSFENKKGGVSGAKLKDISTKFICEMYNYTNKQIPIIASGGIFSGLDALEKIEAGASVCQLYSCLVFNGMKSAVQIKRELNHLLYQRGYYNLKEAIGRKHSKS
As to the kind of experiment: Inhibition of Plasmodium falciparum DHODH after 20 mins by 2,6-dichloroindophenol-reduction based assay.

Data set [3] has as its system Plasmodium falciparum. Kind of data set: Antiplasmodial activity against Plasmodium falciparum 3D7 infected in […] after 72 hrs by SYBR green assay. The format is functional, organism-based. The note with it: 3D7, 72 h.
The nature of data set [4]: Cytotoxicity against human RPTEC after 4 days by alamar blue assay. Conditions: RPTEC cells, read-out: LC50. Type of data set: cell-based. A general note: The colour change of resazurin is a common sign of viable cells or microbes.
The test system of data set [5] is Plasmodium vivax. Kind of data set: Inhibition of Plasmodium vivax DHODH after 20 mins by 2,6-dichloroindophenol-reduction based assay.
A short description of data set [6]: Clearance in human liver microsomes by LC-MS/MS analysis. The format is ADME, Microsome. An outline of the steps: (§1)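 Liver microsome incubation. Predicted clearance is derived from a well-stirred model corrected for microsomal and protein binding.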
For orientation: Microsomes from liver hold many membrane-bound enzymes, among them those of drug oxidation.

Data set [7] has as its system Plasmodium berghei. As to the kind of experiment: Inhibition of Plasmodium berghei DHODH after 20 mins by 2,6-dichloroindophenol-reduction based assay.
Data set [8] can be described thus: Clearance in mouse liver microsomes by LC-MS/MS analysis. Type of data set: ADME, Microsome. The gist of the method:
as §1

Data set [9] has as its target Dihydroorotate dehydrogenase (quinone), mitochondrial (Homo sapiens, UniProt Q02127). As to the kind of experiment: Inhibition of human DHODH after 20 mins by 2,6-dichloroindophenol-reduction based assay.

Active and inactive are the calls of the source. No cut-off for these calls is given here. Where only a bound is given, the exact number is not on record here.

Sequence of Dihydroorotate dehydrogenase (quinone), mitochondrial (Q02127 whole entry): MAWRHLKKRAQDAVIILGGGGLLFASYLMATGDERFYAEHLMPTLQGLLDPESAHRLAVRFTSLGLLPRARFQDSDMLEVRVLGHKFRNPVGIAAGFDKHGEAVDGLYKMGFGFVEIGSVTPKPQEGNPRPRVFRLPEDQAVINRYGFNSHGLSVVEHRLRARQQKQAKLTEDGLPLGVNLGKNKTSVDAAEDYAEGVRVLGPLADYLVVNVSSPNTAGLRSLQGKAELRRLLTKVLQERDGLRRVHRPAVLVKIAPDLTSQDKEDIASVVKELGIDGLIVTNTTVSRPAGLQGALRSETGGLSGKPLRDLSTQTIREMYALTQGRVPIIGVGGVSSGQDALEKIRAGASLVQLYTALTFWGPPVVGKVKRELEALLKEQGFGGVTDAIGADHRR

`CNC(=O)c1ccc(-n2cnc3ccccc32)s1`: the concentration for half-maximal inhibition (IC50) in [1] came out at 420 nM; in data set [2] it was 1080 nM; in data set [3], 280 nM. For the same molecule, the CC50 at 96 h in data set [4] is over 62000 nM.
On the same counts, the results for `CCc1nc2ccccc2n1-c1ccc(C(=O)NC2CC2)s1` are 180 nM, 110 nM, 120 nM and over 62000 nM.
Turning to `Cc1cccc2nc(C)n(-c3ccc(C(=O)NC4CC4)s3)c12`, the inhibition entry in [5] and in data set [7] was “Active” each time. Moreover, the CLhep predicted in data set [6] is 6 mL/min/kg; in data set [8], over 72 mL/min/kg. The half-inhibitory concentration (IC50) in data set [1] was determined as 290 nM; in data set [2], 609 nM; in data set [3], 143 nM.
With `Cc1nc2c(N(C)C)cccc2n1-c1ccc(C(=O)NC2CC2)s1`, the inhibition result in [5] and in data set [7] was “Active” each time. Besides, the half-inhibitory concentration (IC50) in data set [1] turned out to be 159 nM; in data set [2], 181 nM; in data set [3], 75 nM.
Consider `CN(C)C(=O)c1ccc(-n2cnc3ccccc32)s1`, for which the half-maximal inhibitory concentration (IC50) in [1] was over 40000 nM; in data set [2], over 30000 nM; in [3] it was over 40000 nM.
Regarding `Cc1nc2cc(Cl)ccc2n1-c1ccc(C(=O)NC2CC2)s1`, the inhibition result in data set [5] and in data set [7] was “Active” each time. Also, the half-inhibitory concentration (IC50) in data set [1] was 102 nM; in [2] it was 49 nM; in [3], 78 nM.
`Cc1cc(F)c2c(c1)ncn2-c1ccc(C(=O)NC2CC2)s1`: the inhibition entry in data set [5] and in data set [7] was “Active” in each case. In addition, the figures for the CLhep predicted in data set [6] and in data set [8] were 11 mL/min/kg and over 72 mL/min/kg, respectively. Moreover, the IC50 in [1] was found to be 60 nM; in data set [2], 95 nM; in data set [3], 36 nM; in [9] it was 7300 nM.
Turning to `O=C(NC1CC1)c1ccc(-n2cnc3c(F)cccc32)s1`, the inhibition entry in [5] and in [7] was “Active” throughout. Moreover, the CLhep predicted in [6] was 10 mL/min/kg; in data set [8], over 72 mL/min/kg. Moreover, the IC50 in data set [1] was 8 nM; in data set [2] it was 62 nM; in [3], 17 nM; in data set [9] it was 14900 nM.
Regarding `CCNC(=O)c1ccc(-n2cnc3ccccc32)s1`, the IC50 in [1] was 150 nM; in data set [2], 140 nM; in data set [3], 100 nM. Also, the CC50 at 96 h in data set [4] was over 62000 nM.
Regarding `O=C(NC1CC1)c1ccc(-n2cnc3cc(C(F)(F)F)ccc32)s1`, the inhibition result in data set [5] and in [7] was “Active” each time. The CLhep predicted was 8 mL/min/kg in [6] and over 72 mL/min/kg in data set [8]. Moreover, the half-maximal inhibitory concentration (IC50) in data set [1] came to 12 nM; in data set [2], 19 nM; in [3], 12 nM; in [9], 17200 nM.
For the molecule `Cc1nc2ccc(OC(F)(F)F)cc2n1-c1ccc(C(=O)NC2CC2)s1`, the inhibition entry in data set [5] and in data set [7] was “Active” each time. The CLhep predicted in data set [6] is 10 mL/min/kg; in data set [8], 41 mL/min/kg. The half-maximal inhibitory concentration (IC50) in [1] worked out at 53 nM; in data set [2], 52 nM; in [3], 36 nM.
For the molecule `O=C(NC1CC1)c1ccc(-n2cnc3c(Cl)cc(F)cc32)s1`, the inhibition entry in [5] and in data set [7] was “Active” in each case. Moreover, the CLhep predicted in data set [6] was 7 mL/min/kg; in data set [8], over 72 mL/min/kg. In addition, the IC50 is 18 nM in data set [1], 35 nM in [2], 8 nM in data set [3] and 5600 nM in data set [9].
With `CCCCNC(=O)c1ccc(-n2cnc3ccccc32)s1`, the values for the concentration for half-maximal inhibition (IC50) in [1], in data set [3] and in data set [9] were 7300 nM, over 20000 nM and over 30000 nM, respectively.
Consider `Cc1nc2ccc(F)cc2n1-c1ccc(C(=O)NC2CC2)s1`, for which the inhibition entry in data set [5] and in data set [7] was “Active” each time. In addition, the CLhep predicted in [6] is under 4 mL/min/kg; in [8], over 72 mL/min/kg. Besides, the figures for the half-inhibitory concentration (IC50) in data set [1], in [2] and in [3] were 113 nM, 111 nM and 93 nM, respectively.
For the molecule `Cc1ccc2nc(C)n(-c3ccc(C(=O)NC4CC4)s3)c2c1`, the inhibition result in data set [5] and in data set [7] was “Active” in each case. Further, the CLhep predicted in [6] was 10 mL/min/kg; in data set [8] it was over 72 mL/min/kg. For the same molecule, the IC50 stood at 74 nM in data set [1], 56 nM in [2] and 33 nM in data set [3].
With `Cc1cccc2c1nc(C)n2-c1ccc(C(=O)NC2CC2)s1`, the inhibition result in [5] and in [7] was “Active” throughout. The CLhep predicted in data set [6] is 10 mL/min/kg; in [8], 66 mL/min/kg. Also, the 50% inhibitory concentration (IC50) in data set [1] turned out to be 22 nM; in data set [2], 39 nM; in data set [3], 10 nM.
On to `Cc1nc2c(OCC(F)F)cccc2n1-c1ccc(C(=O)NC2CC2)s1`, for which the inhibition result in [5] and in [7] was “Active” in each case. The concentration for half-maximal inhibition (IC50) amounted to 113 nM in [1], 28 nM in [2] and 128 nM in data set [3].
Take `O=C(NC1CCCC1)c1ccc(-n2cnc3ccccc32)s1`: the figures for the IC50 in [1], in [2] and in data set [3] were 5500 nM, 2510 nM and 4400 nM, respectively.
On to `Cc1cc(F)c2ncn(-c3ccc(C(=O)NC4CC4)s3)c2c1`, for which the inhibition result in data set [5] and in [7] was “Active” in each case. Also, the CLhep predicted was 10 mL/min/kg in [6] and over 72 mL/min/kg in [8]. Moreover, the IC50 was found to be 4 nM in data set [1], 17 nM in [2], 4 nM in data set [3] and 3100 nM in [9].
On to `Cc1nc2c(F)cccc2n1-c1ccc(C(=O)NC2CC2)s1`, for which the inhibition entry in data set [5] and in [7] was “Active” throughout. Also, the CLhep predicted in [6] was under 4 mL/min/kg; in data set [8] it was 37 mL/min/kg. The 50% inhibitory concentration (IC50) is 6 nM in data set [1], 34 nM in [2] and 8 nM in data set [3].
With `NC(=O)c1ccc(-n2cnc3ccccc32)s1`, the IC50 in data set [1] is over 30000 nM; in [2], over 30000 nM; in [3], over 40000 nM.
For the molecule `Cc1nc2c(Cl)cc(F)cc2n1-c1ccc(C(=O)NC2CC2)s1`, the inhibition entry in data set [5] and in data set [7] was “Active” in each case. For the same molecule, the CLhep predicted in data set [6] was 5 mL/min/kg; in [8], 42 mL/min/kg. For the same molecule, the IC50 in data set [1] is 13 nM; in data set [2], 25 nM; in data set [3], 12 nM; in [9] it was over 30000 nM.
In the case of `Cc1nc2cc(C(F)(F)F)ccc2n1-c1ccc(C(=O)NC2CC2)s1`, the inhibition result in [5] and in data set [7] was “Active” in each case. Moreover, the results for the CLhep predicted in [6] and in data set [8] were 4 mL/min/kg and over 72 mL/min/kg, respectively. For the same molecule, the concentration for half-maximal inhibition (IC50) in [1] was determined as 28 nM; in data set [2], 28 nM; in [3], 20 nM.
`Cc1nc2c(Br)cccc2n1-c1ccc(C(=O)NC2CC2)s1`: the inhibition entry in data set [5] and in data set [7] was “Active” throughout. In addition, the CLhep predicted was 5 mL/min/kg in data set [6] and 26 mL/min/kg in data set [8]. The concentration for half-maximal inhibition (IC50) was 7 nM in data set [1], 21 nM in data set [2] and 4 nM in [3].
With `Cc1ccc2c(c1)nc(C)n2-c1ccc(C(=O)NC2CC2)s1`, the inhibition entry in data set [5] and in data set [7] was “Active” in each case. Further, the figures for the CLhep predicted in data set [6] and in data set [8] were 8 mL/min/kg and over 72 mL/min/kg, respectively. Moreover, the values for the IC50 in data set [1], in [2] and in data set [3] were 130 nM, 56 nM and 87 nM, respectively.
Take `Cc1nc2ccc(C(F)(F)F)cc2n1-c1ccc(C(=O)NC2CC2)s1`: the inhibition result in data set [5] and in data set [7] was “Active” throughout. The values for the CLhep predicted in data set [6] and in data set [8] were 8 mL/min/kg and 68 mL/min/kg, respectively. For the same molecule, the values for the IC50 in data set [1], in data set [2] and in data set [3] were 96 nM, 92 nM and 56 nM, respectively.
With `O=C(NC1CC1)c1ccc(-n2c(=O)[nH]c3ccccc32)s1`, the IC50 in data set [1] was over 5000 nM; in [2] it was over 30000 nM; in data set [3] it was over 5000 nM.
As for `Cc1nc2c(Cl)cccc2n1-c1ccc(C(=O)NC2CC2)s1`, the inhibition entry in data set [5] and in [7] was “Active” in each case. The figures for the CLhep predicted in data set [6] and in data set [8] were under 4 mL/min/kg and 19 mL/min/kg, respectively. Further, the half-inhibitory concentration (IC50) in [1] was 6 nM; in data set [2] it was 21 nM; in data set [3] it was 5 nM.
With `Cc1cc(F)c2nc(C)n(-c3ccc(C(=O)NC4CC4)s3)c2c1`, the inhibition entry in data set [5] and in [7] was “Active” in each case. Besides, the figures for the CLhep predicted in [6] and in data set [8] were 12 mL/min/kg and over 72 mL/min/kg, respectively. The IC50 amounted to 17 nM in [1], 32 nM in [2] and 10 nM in data set [3].

For orientation: IC50 means the concentration at which inhibition is half-maximal. A high value points to lower potency.

The record behind these values is ChEMBL document CHEMBL2010768, “Optimization of Potent Inhibitors of P. falciparum Dihydroorotate Dehydrogenase for the Treatment of Malaria” (ACS Med Chem Lett, 2011).
